Test results taken from ChEMBL document CHEMBL1129349, “Antiretroviral agents as inhibitors of both human immunodeficiency virus type 1 integrase and protease” (J Med Chem, 1996).

Key:
[1] = molecular target: T1, Human immunodeficiency virus type 1 protease (Human immunodeficiency virus 1, UniProt Q72874); assay: Inhibitory activity against HIV-1 protease
[2] = molecular target: T2, Human immunodeficiency virus type 1 integrase (Human immunodeficiency virus 1, UniProt Q7ZJM1); assay: (§1) Inhibitory activity against HIV-1 integrase
Summary of the method: (§2)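 Purified recombinant wild-type HIV-1 integrase, 200 nM final, preincubated with inhibitor for 30 min at 30 °C. Buffer: 25 mM MOPS pH 7.2, 7.5 mM MnCl2, 50 mM NaCl, 10% DMSO, 10% glycerol, BSA, DTT, 2-mercaptoethanol. Then 20 nM 5'-32P-labeled 21mer U5 duplex added for 60 min. Products run on denaturing 20% polyacrylamide gel and quantified by phosphorimager.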

[3] = molecular target: T2, Human immunodeficiency virus type 1 integrase; assay: as §1; summary of the method: as §2; remark: listed apart in the source
[4] = molecular target: T1, Human immunodeficiency virus type 1 protease; assay: Inhibitory activity against HIV-1 Protease.
[5] = molecular target: T3, DNA topoisomerase 1 (Homo sapiens, UniProt P11387); assay: Inhibitory activity against topoisomerase I.
T3 sequence (P11387 whole entry): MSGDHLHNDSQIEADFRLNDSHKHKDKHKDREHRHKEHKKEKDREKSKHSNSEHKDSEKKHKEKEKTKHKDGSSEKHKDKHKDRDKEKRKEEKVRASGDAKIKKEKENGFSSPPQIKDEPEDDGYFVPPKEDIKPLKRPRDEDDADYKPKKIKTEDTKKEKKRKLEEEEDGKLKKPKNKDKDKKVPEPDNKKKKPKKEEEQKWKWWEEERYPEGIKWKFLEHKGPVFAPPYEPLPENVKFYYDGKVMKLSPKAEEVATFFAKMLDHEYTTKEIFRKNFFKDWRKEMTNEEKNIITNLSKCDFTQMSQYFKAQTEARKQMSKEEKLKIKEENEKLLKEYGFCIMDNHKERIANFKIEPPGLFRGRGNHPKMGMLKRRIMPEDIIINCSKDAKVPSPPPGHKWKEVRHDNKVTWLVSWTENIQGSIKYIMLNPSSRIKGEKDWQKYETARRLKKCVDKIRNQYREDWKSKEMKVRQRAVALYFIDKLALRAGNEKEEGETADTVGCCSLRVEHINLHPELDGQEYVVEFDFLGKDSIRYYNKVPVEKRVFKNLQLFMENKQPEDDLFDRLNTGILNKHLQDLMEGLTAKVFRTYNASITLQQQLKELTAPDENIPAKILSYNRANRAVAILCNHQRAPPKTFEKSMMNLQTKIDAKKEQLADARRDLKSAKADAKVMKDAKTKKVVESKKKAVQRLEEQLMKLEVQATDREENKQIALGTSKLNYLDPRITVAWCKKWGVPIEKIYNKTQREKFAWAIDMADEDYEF
Summary of the method: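 Eukaryotic topoisomerase I on a duplex oligonucleotide with a single strong cleavage site, 3'-end labeled with α-[32P]cordycepin. Scored both for induction of cleavable complexes and for blocking camptothecin-induced complexes. Stopped with 0.5% SDS, proteinase K 60 min at 50 °C, denaturing 16% PAGE.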

[6] = tested on: Simian immunodeficiency virus; assay: Inhibitory activity against simian was measured immunodeficiency virus (SIV) using 3'-processing (3'-proc); type: functional
Summary of the method: (§3)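 Recombinant FIV or SIV integrase, 600 nM final, preincubated 30 min at 30 °C with inhibitor in Mn2+/MOPS pH 7.2 buffer with 10% DMSO. 20 nM 5'-32P-labeled 21mer duplex added and incubated 60 min. The 3'-processed 19mer was resolved on denaturing 20% polyacrylamide gel and quantified by phosphorimager.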

[7] = molecular target: T4, Human immunodeficiency virus type 2 integrase (Human immunodeficiency virus 2, UniProt P89582); assay: Inhibitory activity against HIV-2 Integrase was measured using 3'-processing (3'-proc) assay.
T4 sequence (P89582 whole entry): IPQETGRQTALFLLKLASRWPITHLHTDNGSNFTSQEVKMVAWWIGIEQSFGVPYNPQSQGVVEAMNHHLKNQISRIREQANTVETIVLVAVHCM
Summary of the method: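 HIV-2 integrase, 200 nM final, preincubated 30 min at 30 °C with inhibitor in Mn2+/MOPS pH 7.2 buffer containing 10% DMSO. 3'-processing started with 20 nM 5'-32P-labeled 21mer duplex substrate and run 60 min more. Denaturing 20% PAGE, phosphorimager quantitation of the 19mer product.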

[8] = tested on: Feline immunodeficiency virus; assay: Inhibitory activity against feline was measured immunodeficiency virus (FIV) using 3'-processing (3'-proc) assay..; type: functional; summary of the method: as §3
[9] = tested on: CCRF-CEM; assay: Inhibitory activity against HIV-1 infected CEM cells.; type: functional, cell-based; details: Homo sapiens
[10] = tested on: CCRF-CEM; assay: Inhibitory activity against HIV-1 infected CEM cells; inactive; type: functional, cell-based, Homo sapiens

T2 sequence (Q7ZJM1 whole entry): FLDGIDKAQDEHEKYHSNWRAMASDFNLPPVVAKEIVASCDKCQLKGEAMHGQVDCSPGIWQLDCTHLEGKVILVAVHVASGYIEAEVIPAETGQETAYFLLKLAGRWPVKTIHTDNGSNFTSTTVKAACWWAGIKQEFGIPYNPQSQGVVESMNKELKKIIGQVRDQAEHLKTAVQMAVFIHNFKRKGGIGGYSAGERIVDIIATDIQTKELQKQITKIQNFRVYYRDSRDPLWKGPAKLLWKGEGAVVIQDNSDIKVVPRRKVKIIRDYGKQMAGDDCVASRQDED

| Compound | IC50 [1] [µM] | IC50 [2] [µM] | IC50 [3] [µM] | other results |
| --- | --- | --- | --- | --- |
| O=c1c(C(c2ccc3c(c2)OCO3)c2c(O)oc3ccccc3c2=O)c(O)oc2ccccc12 | 30 | 47 | 18 | – |
| O=C1C(O)=C(C(C2=C(O)C(=O)c3ccccc3C2=O)c2ccc(Cl)cc2)C(=O)c2ccccc21 | – | > 100 | > 100 | – |
| O=C1Oc2ccccc2C(O)C1Cc1c(O)oc2ccccc2c1=O (configuration not stated) | > 100 | > 100 | > 100 | – |
| CC(C1=C(O)C(=O)c2ccccc2C1=O)C1=C(O)C(=O)c2ccccc2C1=O | – | > 100 | > 100 | – |
| O=C1C(O)=C(C(C#Cc2ccccc2)C2=C(O)C(=O)c3ccccc3C2=O)C(=O)c2ccccc21 | – | > 100 | 72 | – |
| COc1cc(C(C2=C(O)C(=O)c3ccccc3C2=O)C2=C(O)C(=O)c3ccccc3C2=O)cc(OC)c1OC | – | > 100 | > 100 | – |
| CCOC(=O)C(C1=C(O)C(=O)c2ccccc2C1=O)C1=C(O)C(=O)c2ccccc2C1=O | – | 92 | 60 | – |
| O=c1c(C(c2ccc(C(c3c(O)oc4ccccc4c3=O)c3c(O)oc4ccccc4c3=O)cc2)c2c(O)oc3ccccc3c2=O)c(O)oc2ccccc12 | – | 1.5 | 0.8 | IC50 [4]: 1.7 µM; IC50 [5]: 10 µM; IC50 [6]: 2.3 µM; IC50 [7]: 1 µM; IC50 [8]: 2.2 µM; IC50 [9]: 11.5 µM |
| Cc1ccc(S(=O)(=O)N/N=C(/CCN2CCCC2)CC(c2ccccc2)c2c(O)oc3ccccc3c2=O)cc1 (configuration not stated) | > 100 | > 100 | > 100 | – |
| O=C(NC1=C(Cl)C(=O)c2ccccc2C1=O)C(=O)c1c(O)c2ccccc2oc1=O | > 100 | > 100 | > 100 | – |
| O=C1C(=O)c2ccccc2C(O)=C1Cc1ccc(Cl)cc1 | 3 | 92 | 56 | – |
| O=C1C(=O)c2ccccc2C(O)=C1Sc1ccccc1 | > 100 | > 100 | > 100 | – |
| COc1ccc2c(O)c(S(=O)(=O)c3ccc(Cl)cc3)c(=O)oc2c1 | > 100 | > 100 | > 100 | – |
| O=C1C(O)=C(C(C2=C(O)C(=O)c3ccccc3C2=O)c2ccc(Cl)c(Cl)c2)C(=O)c2ccccc21 | – | 90 | 52 | – |
| CCCCCCc1cc2c(cc1O)OC(=O)C(C(c1ccccc1)c1c(O)oc3cc(O)c(CCCCCC)cc3c1=O)C2O (configuration not stated) | 0.32 | 10.5 | 12 | – |
| O=c1oc2ccccc2c(O)c1-c1ccccc1 | 32 | > 100 | > 100 | – |
| CCOC(=O)C(c1c(O)c2ccccc2oc1=O)c1c(O)c2ccccc2oc1=O [ETHYL BISCOUMACETATE] | > 100 | > 100 | > 100 | – |
| COc1cc(C(C2=C(O)C(=O)c3ccccc3C2=O)C2=C(O)C(=O)c3ccccc3C2=O)cc(Br)c1O | – | 32 | 20 | – |
| CC(=O)Nc1ccc(C(C2=C(O)C(=O)c3ccccc3C2=O)C2=C(O)C(=O)c3ccccc3C2=O)cc1 | – | 86 | 78 | – |

| Compound | IC50 [1] [µM] | IC50 [2] [µM] | IC50 [3] [µM] | other results |
| --- | --- | --- | --- | --- |
| CN(C)c1ccc(C(C2=C(O)C(=O)c3ccccc3C2=O)C2=C(O)C(=O)c3ccccc3C2=O)cc1 | – | > 100 | > 100 | – |
| O=C1C(O)=C(C(C2=C(O)C(=O)c3ccccc3C2=O)c2ccc(C(C3=C(O)C(=O)c4ccccc4C3=O)C3=C(O)C(=O)c4ccccc4C3=O)cc2)C(=O)c2ccccc21 | – | 7.5 | 2.7 | IC50 [4]: 0.75 µM; IC50 [5]: 60 µM; IC50 [10]: Not Active |
| O=c1oc2cccc(O)c2c(O)c1Cc1ccccc1 | > 100 | > 100 | > 100 | – |
| O=C1C(=O)c2ccccc2C(O)=C1CSc1ccc(Cl)cc1 | 50 | > 100 | > 100 | – |
| CCOc1ccc(C(C2=C(O)C(=O)c3ccccc3C2=O)C2=C(O)C(=O)c3ccccc3C2=O)cc1OC | – | > 100 | > 100 | – |
| O=C1C(O)=C(C(C2=C(O)C(=O)c3ccccc3C2=O)c2ccccc2)C(=O)c2ccccc21 | – | 68 | 48 | – |
| O=C(SCc1c(O)c2ccccc2oc1=O)c1ccccc1 | > 100 | > 100 | > 100 | – |
| CCCCCCC/N=C1/C(=O)c2ccccc2C(O)=C1O | 33 | > 100 | > 100 | – |
| O=c1oc2c(-c3ccccc3)cccc2c(O)c1-c1ccccc1 | 13 | > 100 | > 100 | – |
| O=C1Oc2ccccc2C(O)C1Sc1c(O)oc2ccccc2c1=O (configuration not stated) | 21 | 80 | 100 | – |
| O=C1C(=O)c2ccccc2C(O)=C1CCCC1CCC2CCCCC2C1 (configuration not stated) | 8.5 | > 100 | > 100 | – |
| O=C1C(O)=C(C(CCc2ccccc2)C2=C(O)C(=O)c3ccccc3C2=O)C(=O)c2ccccc21 | – | 83 | 90 | – |
| O=C1C(O)=C(C(C2=C(O)C(=O)c3ccccc3C2=O)c2ccc(Cl)cc2Cl)C(=O)c2ccccc21 | 24 | 37 | 40 | – |
| CC(=O)c1cccc(NC(=O)C(=O)c2c(O)oc3ccccc3c2=O)c1 | > 100 | > 100 | > 100 | – |
| O=C1C=C(O)C(=O)c2ccccc21 [LAWSONE] | > 100 | – | – | – |
| COc1ccc2c(O)c(S(=O)(=O)c3ccc(C)cc3)c(=O)oc2c1 | > 100 | > 100 | > 100 | – |
| CC(C)c1cccc(C(C)C)c1NC(=O)C(=O)CC(=O)CC(c1ccccc1)c1c(O)oc2ccccc2c1=O (configuration not stated) | 31 | > 100 | > 100 | – |
| O=C(c1cccc([N+](=O)[O-])c1)c1c(O)oc2ccccc2c1=O | > 100 | > 100 | > 100 | – |
| O=C(c1ccc(Cl)cc1)c1c(O)c2ccccc2oc1=O | > 100 | > 100 | > 100 | – |
